Key:
[1] = Stability of the compound in stimulated intestinal fluid at 10 mg/ml pancreatin by measuring half life measured upto 180 mins by HPLC analysis; type: ADME; conditions: simulated intestinal fluid with pancreatin
In short: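 USP simulated intestinal fluid containing pancreatin, in a 37 °C shaking water bath. Samples at 0, 60, 120 and 180 min were quenched with ice-cold acetonitrile containing 0.5% formic acid, centrifuged at 4 °C for 10 min, filtered and analyzed by HPLC. Means of three experiments ± SD.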

[2] = Induction of DNA damage in Primary human whole blood cell assessed as 8-OH-dG adducts formation at 10 nM incubated for 24 hrs by […] (reference value: 0.12 to 2.21 pg/ml); type: functional
[3] = Induction of DNA damage in rat Cerebral cortex cell assessed as 8-OH-dG adducts formation at 500 nM incubated for 24 hrs by […] (reference value: 0.14 to 1.92 pg/ml); type: functional, Cerebral cortex neuron
In short: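 Primary rat cerebral cortex neurons from fetuses, grown in neurobasal medium with FCS on poly-D-lysine flasks and used after 8 days. Aqueous compound at 10–500 nM for 24 h at 37 °C. Untreated cultures served as negative control and MMC 10^-7 M as positive control. 8-OH-dG measured with a commercial ELISA-type kit and reported in pg/mL. Four independent experiments, mean ± SD.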

[4] = Induction of DNA damage in rat Cerebral cortex cell assessed as total DNA damage score at 50 nM incubated for 24 hrs by Comet assay (reference value: 36.8 to 89.2); type: functional, Cerebral cortex neuron
[5] = Stability of the compound in stimulated gastric fluid at 10 mg/ml pepsin by measuring half life measured upto 60 mins by HPLC analysis; type: ADME; conditions: simulated gastric fluid with pepsin
In short: (§1)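 USP simulated gastric fluid containing pepsin, preheated, in a 37 °C shaking water bath. Samples at 0, 15, 30 and 60 min were deproteinized with ice-cold acetonitrile containing 0.5% formic acid, centrifuged at 4 °C, filtered and analyzed by HPLC. Means of three experiments.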

[6] = Effective permeability of compound at 500 uM incubated for 18 hrs by […] method; type: ADME; conditions: read-out: Peff
In short: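 PAMPA-BBB: donor contained compound at 500 µM final in PBS pH 7.4 with 20% v/v MeOH. Incubated 18 h. Donor and acceptor concentrations measured by HPLC; effective permeability Pe (cm/s) calculated.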

[7] = Antioxidant activity against rat Cerebral cortex cell assessed as trolox equivalent of total antioxidant capacity at 250 nM incubated for 24 hrs (14.7 to 27.5 mmolequiv/L ); type: functional, Cerebral cortex neuron
[8] = Induction of DNA damage in Primary human whole blood cell assessed as 8-OH-dG adducts formation at 50 nM incubated for 24 hrs by […] (reference value: 0.12 to 2.21 pg/ml); type: functional
[9] = Induction of DNA damage in Primary human whole blood cell assessed as 8-OH-dG adducts formation at 500 nM incubated for 24 hrs by […] (reference value: 0.12 to 2.21 pg/ml); type: functional
[10] = Antioxidant activity against Primary human whole blood cell assessed as trolox equivalent of total antioxidant capacity at 500 nM incubated for 24 hrs (19.3 to 32.5 mmolequiv/L ); type: functional
[11] = Antioxidant activity against Primary human whole blood cell assessed as H2O2 equivalent of total oxidative stress at 10 nM incubated for 24 hrs (0.6 to 1.9 micromolequiv/L); type: functional
[12] = Stability of the compound in stimulated gastric fluid at 40 mg/ml pepsin by measuring half life measured upto 60 mins by HPLC analysis; type: ADME; conditions: simulated gastric fluid with pepsin; in short: as §1
[13] = Antioxidant activity against Primary human whole blood cell assessed as trolox equivalent of total antioxidant capacity at 250 nM incubated for 24 hrs (19.3 to 32.5 mmolequiv/L ); type: functional
[14] = Induction of DNA damage in Primary human whole blood cell assessed as total DNA damage score at 100 nM incubated for 24 hrs by Comet assay (reference value: 35.4 to 77.9); type: functional
[15] = Stability of the compound in stimulated gastric fluid at 40 mg/ml pepsin by measuring observed rate constant measured upto 60 mins by HPLC analysis; type: ADME; conditions: simulated gi fluid, 1 h; in short: as §1
[16] = Induction of DNA damage in Primary human whole blood cell assessed as 8-OH-dG adducts formation at 250 nM incubated for 24 hrs by […] (reference value: 0.12 to 2.21 pg/ml); type: functional
[17] = Antioxidant activity against rat Cerebral cortex cell assessed as trolox equivalent of total antioxidant capacity at 500 nM incubated for 24 hrs (14.7 to 27.5 mmolequiv/L ); type: functional, Cerebral cortex neuron
[18] = Genotoxicity in human Lymphocyte assessed as sister chromatid exchange measured per cells at 10 nM incubated for 72 hrs giemsa staining based fluorescence method (reference value: 6.6 to 14.3); type: toxicity, cell-based; conditions: 0.01 µM
[19] = Induction of DNA damage in rat Cerebral cortex cell assessed as 8-OH-dG adducts formation at 10 nM incubated for 24 hrs by Comet assay (reference value: 0.14 to 1.92 pg/ml); type: functional, Cerebral cortex neuron
[20] = Genotoxicity in human Lymphocyte assessed as micronuclei formation measured per 1000 cells at 500 nM incubated for 72 hrs giemsa staining based analysis (reference value: 4.5 to 17.9); type: toxicity, cell-based; conditions: 0.5 µM
In short: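 Human whole-blood lymphocyte cultures with phytohemagglutinin, incubated with compound for 72 h at 37 °C. Cytochalasin B added at 44 h. Cells fixed in ice-cold methanol/acetic acid 1:1, cytospun, Giemsa-stained. At least 1000 binucleated lymphocytes per concentration scored for micronuclei by one observer.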

[21] = Cytotoxicity against rat Cerebral cortex cell at 10 to 500 nM incubated for 24 hrs by MTT assay; type: toxicity, cell-based; conditions: cerebral cortex neuron, 0.5 µM, dose 10-500 nM
In short: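 Primary cultures (rat fetal cortical neurons; human whole-blood cultures with phytohemagglutinin) exposed to aqueous compound at 10–500 nM for 24 h at 37 °C. Then incubated with 0.7 mg/mL MTT for 30 min at 37 °C, formazan extracted with isopropanol/formic acid 95:5, read at 560 nm. Control formazan = 100% viability. Mitomycin C 10^-7 M as positive control; n = 4.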

[22] = Induction of DNA damage in rat Cerebral cortex cell assessed as total DNA damage score at 10 nM incubated for 24 hrs by Comet assay (reference value: 36.8 to 89.2); type: functional, Cerebral cortex neuron
[23] = Genotoxicity in human Lymphocyte assessed as sister chromatid exchange measured per cells at 100 nM incubated for 72 hrs giemsa staining based fluorescence method (reference value: 6.6 to 14.3); type: toxicity, cell-based; conditions: 0.1 µM
[24] = Antioxidant activity against rat Cerebral cortex cell assessed as H2O2 equivalent of total oxidative stress at 500 nM incubated for 24 hrs (0.7 to 2.3 micromolequiv/L); type: functional, Cerebral cortex neuron
[25] = Induction of DNA damage in rat Cerebral cortex cell assessed as 8-OH-dG adducts formation at 250 nM incubated for 24 hrs by […] (reference value: 0.14 to 1.92 pg/ml); type: functional, Cerebral cortex neuron
[26] = Stability of the compound in hydrochloric acid buffer assessed as chemical hydrolysis by measuring half life at pH 1.2; type: physicochemical
In short: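 Chemical hydrolysis at 37 °C in hydrochloric acid buffer pH 1.2 or phosphate buffer pH 7.4. Remaining compound followed by HPLC with UV detection. t1/2 and k_obs are means of three experiments ± SD.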

## C#CCSC[C@H]1NC(=O)[C@H](Cc2ccc(OC(C)=O)c(OC(C)=O)c2)NC1=O
[1]
  half-life: 3.51 h
[2]
  Activity: 0.12 pg/mL
[3]
  Activity: 0.15 pg/mL
[4]
  Activity: 37.2
[5]
  half-life: 91 h
[6]
  Papp at 18 h, 500 µM: 4.88 ×10⁻⁶ cm/s
[7]
  Activity: 15.4 mmolequiv/L
[8]
  Activity: 0.11 pg/mL
[9]
  Activity: 0.13 pg/mL
[10]
  Activity: 19.4 mmolequiv/L
[11]
  Activity: 0.6 umolequiv/L
[12]
  half-life: 57.1 h
[13]
  Activity: 19.8 mmolequiv/L
[14]
  Activity: 35.6
[15]
  Kobs: 0.012 h⁻¹
[16]
  Activity: 0.13 pg/mL
[17]
  Activity: 14.8 mmolequiv/L
[18]
  Activity: 6.5
[19]
  Activity: 0.14 pg/mL
[20]
  Activity: 5.1
[21]
  Activity: Non-Toxic
[22]
  Activity: 36.9
[23]
  Activity: 6.6
[24]
  Activity: 0.6 umolequiv/L
[25]
  Activity: 0.14 pg/mL
[26]
  half-life: 134 h

## C=CCSC[C@H]1NC(=O)[C@H](Cc2ccc(OC(C)=O)c(OC(C)=O)c2)NC1=O
[1]
  half-life: 0.68 h
[2]
  Activity: 0.12 pg/mL
[3]
  Activity: 0.15 pg/mL
[4]
  Activity: 36.4
[5]
  half-life: 24.2 h
[6]
  Papp at 18 h, 500 µM: 2.42 ×10⁻⁶ cm/s
[7]
  Activity: 14.7 mmolequiv/L
[8]
  Activity: 0.12 pg/mL
[9]
  Activity: 0.13 pg/mL
[10]
  Activity: 18.4 mmolequiv/L
[11]
  Activity: 0.6 umolequiv/L
[12]
  half-life: 22.4 h
[13]
  Activity: 18.8 mmolequiv/L
[14]
  Activity: 35.5
[15]
  Kobs: 0.031 h⁻¹
[16]
  Activity: 0.12 pg/mL
[17]
  Activity: 14.9 mmolequiv/L
[18]
  Activity: 6.8
[19]
  Activity: 0.14 pg/mL
[20]
  Activity: 5.2
[21]
  Activity: Non-Toxic
[22]
  Activity: 36.3
[23]
  Activity: 6.9
[24]
  Activity: 0.7 umolequiv/L
[25]
  Activity: 0.15 pg/mL
[26]
  half-life: 18.9 h

Source: ChEMBL document CHEMBL5352422, “Development of l-Dopa-containing diketopiperazines as blood-brain barrier shuttle” (Eur J Med Chem, 2022)
